Assay outcomes from PubChem BioAssay.
MrgX1 allo act – allosterically activates human MrgX1 receptor signaling; AID 588675; B-score at 10 µM; 0.63% of 310,000 active; MrgX1-HEK293, Fluo-4 calcium flux, FDSS; hits give high values;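 active = plate-corrected calcium response at least 3 library SD above typical, normal starting fluorescence, not activating the receptor alone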;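 also: compound read alongside a low EC10 to EC30 dose of BAM8-22 agonist; peak minus trough fluorescence over baseline measured at the second addition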
Target sequence (Q96LB2 whole entry, looked up): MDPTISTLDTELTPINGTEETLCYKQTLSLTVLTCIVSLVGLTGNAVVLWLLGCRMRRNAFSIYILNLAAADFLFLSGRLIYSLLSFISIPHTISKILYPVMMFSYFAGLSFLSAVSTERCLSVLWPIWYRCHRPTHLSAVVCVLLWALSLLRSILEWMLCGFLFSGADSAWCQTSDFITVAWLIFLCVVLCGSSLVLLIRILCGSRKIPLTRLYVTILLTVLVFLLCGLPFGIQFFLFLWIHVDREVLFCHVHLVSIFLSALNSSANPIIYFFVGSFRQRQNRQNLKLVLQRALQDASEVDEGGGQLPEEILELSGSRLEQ
RGS4 inh – inhibitors of human RGS4. B-score at 10 µM. 0.45% of 310,000 active. HEK293 M3R/RGS4 inducible, Fluo-4 calcium flux; hits give high values; triggered by carbachol at its EC20. AID 463165;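 active = B-score, a plate-corrected calcium signal, over three deviations above library mean, with baseline fluorescence within five deviations of library mean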;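 also: RGS4 expression induced by doxycycline in cells with stable M3 receptor; B-score is computed from the integrated fluorescence ratio over baseline after carbachol; higher B-score means a larger calcium signal and so more RGS4 inhibition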
Target sequence (P49798 whole entry, looked up): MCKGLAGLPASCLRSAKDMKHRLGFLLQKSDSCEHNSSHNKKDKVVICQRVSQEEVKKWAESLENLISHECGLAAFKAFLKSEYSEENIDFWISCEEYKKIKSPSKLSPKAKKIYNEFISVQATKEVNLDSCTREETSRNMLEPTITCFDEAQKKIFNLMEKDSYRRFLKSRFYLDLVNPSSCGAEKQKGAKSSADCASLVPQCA
MrgX1 antag – human MrgX1 receptor antagonism, primary screen | Q96LB2 | MRGX1-HEK293 calcium flux, Fluo-4, BAM8-22 antagonism; hits give low values | B-score at 10 µM | 1.3% of 310,000 active;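 active = calcium-response B-score plate-corrected more than 3 library SD below zero, starting fluorescence within 5 deviations, no agonist response on first addition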;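 also: peak minus trough fluorescence over baseline after final BAM8-22 challenge near maximal dose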
RGS4 act – potentiators or activators of RGS4 | HEK293 M3R/inducible RGS4, carbachol calcium flux Fluo4; hits give low values | B-score at 10 µM | 0.92% of 310,000 active | AID 463111;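 active = B-score of the integrated calcium signal more than 4 SD below the library mean, with starting fluorescence not abnormally high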;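 also: negative B-score means reduced calcium response which marks RGS4 activation or potentiation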
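System – HEK293 FlpIn-TREx cells, stable M3R, doxycycline-inducible RGS4 · Reagent – ECmax carbachol challenge · Times – compound preincubation 20 min at room temperature before agonist · Technique – Fluo4 fluorescence kinetic imaging of calcium · Measure – B score of integrated Fluo4 ratio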
MrgX1 agonist – human MrgX1 receptor agonism, primary screen | MrgX1-HEK293 cells, Fluo-4 calcium fluorescence, agonist mode; hits give high values | B-score at 10 µM | 0.44% of 310,000 active | AID 588627;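 active = calcium response B-score plate-corrected fluorescence ratio at least 3 library SD, with starting fluorescence B-score inside 5 SD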
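Assay system: stable human MrgX1 HEK293 cell line. Quantity: 15,000 cells per well. Schedule: cells plated overnight, dye loaded 0.5 h 37 °C, 0.5 h room temperature. Detection: Fluo-4 NW calcium-flux fluorescence, kinetic read. Read-out basis: peak-minus-minimum fluorescence over baseline, converted to B scores. Control set: positive and negative control wells on each plate.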
MrgX1 ant reconf – confirmation of human MrgX1 receptor antagonists | 19% of 2,300 active | remaining BAM8-22 calcium response % of control (hits give low values), % at 10 µM | AID 602420 | MrgX1-HEK293, BAM8-22 calcium flux, Fluo-4; hits give low values | shares compounds with MrgX1 antag;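 active = remaining agonist calcium response no higher than 100% minus 3 SD of agonist-only control wells, with starting fluorescence near control levels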;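 also: agonist BAM8-22 given at a near maximal EC90 to ECmax level; peak minus minimum fluorescence divided by baseline after agonist addition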
HEK293 Ca flux – activity in parental HEK293 cells lacking MrgX1 | shares compounds with MrgX1 antag | Fluo-4 calcium fluorescence, FDSS | fluorescence ratio F(max-min)/F0 at 10 µM | 2% of 4,000 active | AID 624111;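 active = duplicate-averaged calcium fluorescence ratio at least three times the standard deviation of buffer wells, a nonspecific response in parental cells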
HEK293 Ca counter – activity in parental HEK293 cells without MrgX1. shares compounds with MrgX1 antag. parental HEK293 calcium flux, Fluo-4 fluorescence ratio; hits give high values. fluorescence ratio F(max-min)/F0 at 10 µM. 0.4% of 4,000 active;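 active = calcium fluorescence ratio, averaged over duplicates, at least 3 SD of the buffer-well ratio, meaning a nonspecific response in receptor-free cells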;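 also: untransfected parental HEK293 lacking MrgX1 used as counterscreen for MrgX1 allosteric activators; fluorescence change taken during the second addition on a kinetic imager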
HEK293 Ca cntr2 – MrgX1 activator counter-screen hit in parental HEK293 cells. shares compounds with MrgX1 antag. Fluo-4 calcium fluorescence (FDSS); hits give high values. 8.7% of 4,000 active. fluorescence ratio F(max-min)/F0 at 10 µM;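 active = calcium fluorescence ratio at least three times the spread of buffer wells, meaning a non-specific response in parental cells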
Hits are given with their value; - = inactive; . = not tested or not shown. Rows were chosen to be rich in hits. Some 3.5% of all compounds tested hit in one or more screens of this group.

SMILES | MrgX1 allo act | RGS4 inh | MrgX1 antag | RGS4 act | MrgX1 agonist | MrgX1 ant reconf | HEK293 Ca flux | HEK293 Ca counter | HEK293 Ca cntr2
COc1ccc(C(=O)Nc2cccc(NC(=O)c3ccc(OC)c(OC)c3)n2)cc1OC | - | - | - | - | - | . | . | . | .
Nc1nc(/C=C/c2ccc(F)cc2)nc(-c2ccccc2O)n1 | - | - | -6.8 | - | - | 84% | - | - | -
CCC(C)n1nnc2c(=O)oc3ccccc3c21 (centres undefined) | - | - | -6.5 | - | - | - | - | - | -
Cc1ccc2c(c1)cc(C(=O)NCc1ccccc1)n2C | - | - | - | - | - | . | . | . | .
O=C(NCCN1CCOCC1)c1ccc2c(c1)ncn2C1CCCCC1 | - | - | -6.8 | - | - | - | - | - | -
CC(C)c1ccc(OCCCCN2CCCCC2)cc1 | - | - | - | - | - | . | . | . | .
COc1ccc(C2C3=C(CCCC3=O)Nc3ccc4ncccc4c32)cc1OC (centres undefined) | - | - | -4.67 | - | - | - | - | - | -
O=C(Nc1cc(C(F)(F)F)ccc1N1CCOCC1)c1ccco1 | - | - | -4.5 | - | - | - | - | - | -
CC1=C(C(=O)Nc2ccccn2)C(c2cn(C)nc2C)C2=C(CCCC2=O)N1 (centres undefined) | - | - | -4.9 | - | - | - | - | - | -
CC(C)C(NC(=O)COc1ccc2ccccc2c1)C(=O)N/N=C/C=C/c1ccccc1 (centres undefined) | - | - | - | - | - | . | . | . | .
COc1cccc(CNC(=O)[C@H](C)NC(=O)C2CCN(S(=O)(=O)c3ccccc3)CC2)c1 | - | - | - | - | - | . | . | . | .
c1ccc(OCCCN2CCCC2)cc1 | - | - | - | - | - | . | . | . | .
CCOc1cc(/C=C2\C(=O)N(c3ccc(C(N)=O)cc3)N=C2C)ccc1OC(=O)c1cccs1 | - | - | - | - | - | . | . | . | .
O=C(CSc1nnc(CNC(=O)c2ccc(F)cc2)o1)NCc1ccc2c(c1)OCO2 | - | - | -7.62 | - | - | - | - | - | -
Cc1cccc(NC(=O)CSCc2cc(=O)n3nc(C4CC4)sc3n2)c1 | - | - | - | - | - | . | . | . | .
NC(=Nc1ccccc1)NC(=O)c1nc(Cl)c(N)nc1N | - | - | - | - | - | . | . | . | .
CCOc1ccc(N(CC(=O)NCC2CCCO2)S(=O)(=O)c2ccc(SC)cc2)cc1 (centres undefined) | - | - | - | - | - | . | . | . | .
CC(=O)Nc1ccc(Nc2nc(C)c([N+](=O)[O-])c(Nc3ccc(NC(C)=O)cc3)n2)cc1 | - | - | -22 | - | - | 82% | - | - | -
O=C(CCC(=O)N1CCN(c2ccc(O)cc2)CC1)c1ccc(Br)cc1 | - | - | - | - | - | . | . | . | .
COc1ccc(OC)c(-n2c(SCC(N)=O)nnc2-c2c[nH]c3ccccc23)c1 | - | - | -6.7 | - | - | - | - | - | -
Cc1cc(C)c(NC(=O)COC(=O)C2CCN(c3ccc(C(F)(F)F)cn3)CC2)c(Cl)c1 | - | - | - | - | - | . | . | . | .
CCOC(=O)n1c(=O)n(Cc2c(Cl)cccc2Cl)c2ccccc21 | - | - | - | - | - | . | . | . | .
CS(=O)(=O)N(Cc1ccc(Cl)cc1)c1ccc(C(=O)NCCC2=CCCCC2)cc1 | - | - | -5.4 | - | - | - | - | - | -
COCCn1c(SCC(=O)N2CC(=O)Nc3ccccc32)nnc1-c1ccoc1C | - | - | -10.9 | - | - | - | - | - | -
O=C(COc1ccc(Br)cc1)Nc1ccc(C(=O)Nc2ccccc2C(=O)O)cc1 | - | - | -7.13 | - | - | - | - | - | -
SMILES | MrgX1 allo act | RGS4 inh | MrgX1 antag | RGS4 act | MrgX1 agonist | MrgX1 ant reconf | HEK293 Ca flux | HEK293 Ca counter | HEK293 Ca cntr2
Cc1ccc(NC(=O)CC(C)CC(=O)NCc2ccccc2)cc1Cl (centres undefined) | - | - | - | - | - | . | . | . | .
O=C(CCN1CCN(c2ccccc2F)CC1)Nc1cccc(F)c1 | - | - | - | - | - | . | . | . | .
O=C(CCc1nc(-c2cccs2)no1)Nc1cnc2ccccc2c1 | - | - | -5.6 | - | - | 84% | - | - | -
Nc1cccn2c(-c3ccc(Cl)cc3)cnc12 | - | - | - | - | - | . | . | . | .
C[C@H](NC(=O)c1nc[nH]c1C(=O)N[C@@H](CCCCNC(=O)OC(C)(C)C)C(=O)OC(C)(C)C)C(=O)OCc1ccccc1 | - | - | - | - | - | . | . | . | .
CCc1ccc2c(c1)C(NC(C)=O)C(=O)N2CCN1CCOCC1 (centres undefined) | - | - | -9.72 | - | - | - | - | - | -
O=C(NC1CCCN(c2ccc(C(F)(F)F)cn2)C1)c1ccnc(Cl)c1 (centres undefined) | - | - | -4.9 | - | - | 84% | - | - | -
C=CCNC(=O)C1CCN(S(=O)(=O)c2ccc3ccccc3c2)CC1 | - | - | - | - | - | . | . | . | .
CCCN1CNC(=S)N(CC2CCCO2)C1 (centres undefined) | - | - | - | - | - | . | . | . | .
CC(=O)Nc1ccc(S(=O)(=O)Nc2nc3nc(-c4ccccc4)cc(-c4ccccc4)n3n2)cc1 | - | - | -6.4 | - | - | 81% | - | - | -
CC(NC(=O)c1ccccc1F)c1nnc(SCC(=O)NC2CCCC2)n1C (centres undefined) | - | - | - | - | - | . | . | . | .
COc1cc(C(=O)NCC2CCCN2S(=O)(=O)c2cccs2)cc(OC)c1OC (centres undefined) | - | - | -7.7 | - | - | - | - | - | -
Cc1cccnc1NC(=O)CN1C(=O)COc2ccc(Cl)cc21 | - | - | - | - | - | . | . | . | .
CC(=O)Nc1sc(NC(=O)c2ccco2)nc1-c1cccs1 | - | - | - | - | - | . | . | . | .
Cc1ccc(N2C(=O)N(CC(=O)Nc3ccc(C)cc3Cl)C(=O)C2C)cc1 (centres undefined) | - | - | -10 | - | - | 77% | - | - | -
Oc1nc(Nc2cccc(Cl)c2)sc1/C=C1\C=Nc2ccccc21 | - | - | - | - | - | . | . | . | .
CCN(CC)C(=O)N1CCC(NC(=O)c2ccccc2)CC1 | - | - | -7.5 | - | - | - | - | - | -
O=C(Nc1cccnc1)Nc1ccc(F)c(Cl)c1 | - | - | -5.2 | - | - | 69% | - | - | -
CCN(CC)S(=O)(=O)c1ccc(NC(=O)Nc2cccc(C(F)(F)F)c2)cc1 | - | - | -5.82 | - | - | 64.4% | - | - | -
COc1ccc(/C=C/c2nc3cc(-c4ccccc4)ccc3o2)cc1O | - | - | -4.55 | - | - | - | - | - | -
Cc1ccc(Nc2nc3ccccc3c(=O)s2)cc1 | - | - | -7.3 | - | - | - | - | - | -
